Experiments:
[1] = system: MDA-MB-231 orthotopic breast tumor xenograft; test: Orthotopic breast cancer xenograft in nude mice; format: in vivo, nu/nu mice; conditions: for Blood vessel density in tumor (CD31 staining): 10 mg/kg i.p. alone, four doses; for Tumor size relative to controls: 10 mg/kg i.p., twice per week for 2 wk, starting 2 wk after cell transplantation; for Tumor volume relative to control group: 3 mg/kg i.p., P < 0.01, 1b vs 1a not different (P = 0.16)
Outline: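 Female nu/nu mice, 4–6 wk, anesthetized with ketamine/xylazine i.p. Trypsinized MDA-MB-231 cells in cross-linkable ECM (5 × 10^7 cells/mL) were injected into the fourth mammary fat pad (200 µL; 100 µL in 3 mg/kg study). From 2 wk after implant, i.p. twice weekly for 2 wk; six mice/group; saline control. Arms: test compound 10 mg/kg, Taxol 10 mg/kg, Taxol week 1 then compound week 2; diastereomers 3 mg/kg. Volume = width² × length/2.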

human LPA1 = human LPA1 (Homo sapiens, UniProt Q92633); test: Ca2+ mobilization assay, LPA1 expressed in RH7777 cells; format: cell-based; conditions: for Ki: read-out: LPA1 Ki; for IC50: read-out: LPA1 antagonist IC50
Outline: (§1)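 Intracellular Ca2+ mobilization measured in RH7777 cells expressing the human receptor (LPA1, LPA2, LPA3 or LPA5); parental line intrinsically unresponsive to LPA. Both activation and inhibition of LPA responses tested. Quadruplicate tests; EC50, IC50 and Ki derived by sigmoid curve fitting.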

human LPA2 = human LPA2 (Homo sapiens, UniProt Q9HBW0); test: Ca2+ mobilization assay, LPA2 expressed in RH7777 cells; format: cell-based; conditions: for Ki: read-out: LPA2 Ki; for IC50: read-out: LPA2 antagonist IC50
Outline: as §1

human LPA3 = target: T1, human LPA3 (Homo sapiens, UniProt Q9UBY5); test: Ca2+ mobilization assay, LPA3 expressed in RH7777 cells; format: cell-based; conditions: for LPA3 ligand type / Ki / IC50: Ca2+ mobilization, RH7777 cells; for Ki: read-out: LPA3 Ki; for IC50: read-out: LPA3 antagonist IC50
T1 sequence (Q9UBY5 1-353): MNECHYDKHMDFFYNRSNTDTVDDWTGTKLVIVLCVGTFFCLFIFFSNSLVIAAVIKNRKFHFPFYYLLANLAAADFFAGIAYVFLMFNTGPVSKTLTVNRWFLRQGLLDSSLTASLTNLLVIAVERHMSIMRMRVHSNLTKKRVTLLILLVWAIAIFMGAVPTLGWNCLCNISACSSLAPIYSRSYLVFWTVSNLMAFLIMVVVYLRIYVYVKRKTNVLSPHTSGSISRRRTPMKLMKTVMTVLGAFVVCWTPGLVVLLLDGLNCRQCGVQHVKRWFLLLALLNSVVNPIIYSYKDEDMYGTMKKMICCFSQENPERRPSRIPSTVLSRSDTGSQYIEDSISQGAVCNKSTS
Outline: as §1

human LPA4 = human LPA4 (Homo sapiens, UniProt Q99677); test: Ca2+ mobilization assay, LPA4 expressed in CHO cells; format: cell-based; conditions: for LPA4 ligand type: Ca2+ mobilization, CHO cells; for LPA4 inhibition: at 30 μmol/L (400 nmol/L LPA)
human LPA5 = human LPA5 (Homo sapiens, UniProt Q9H1C0); test: Ca2+ mobilization assay, LPA5 expressed in RH7777 cells; format: cell-based; conditions: for LPA5 ligand type: transiently transfected; for LPA5 E max: at 10 μmol/L
Outline: as §1

[2] = target: T2, recombinant hemagglutinin-tagged ATX (ATX-HA) (Homo sapiens, UniProt Q13822); test: ATX assay, hydrolysis of fluorogenic substrate FS-3; format: biochemical; conditions: for ATX inhibition: 10 μmol/L, FS-3 substrate 1 μmol/L, 2 h, 37°C; for IC50: read-out: ATX inhibition IC50, FS-3 substrate, 0.01 to 10 μmol/L
Outline: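 Mixed with FS-3 (final 1 µmol/L) and test compound (0.01–10 µmol/L) in assay buffer with BSA. Fluorescence read at ex 485/em 538 nm over 2 h, 37°C. The 0–120 min difference was normalized to vehicle; triplicate wells, % inhibition; Student's t test.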

MDA-MB-231 cells [3] = test: Scratch wound assay; format: cell-based, human; conditions: for Effect on MDA-MB-231 cell migration: 10 and 40 μmol/L, 24 h
[4] = target: T2, recombinant hemagglutinin-tagged ATX (ATX-HA); conditions: at 10 μmol/L; previously observed; cited from earlier work
MDA-MB-231 cells [5] = test: In vitro invasion assay through Matrigel-coated transwell membranes; format: cell-based, human; conditions: P < 0.05
[6] = Ca2+ mobilization, RH7777 cells

human LPA1, sequence (Q92633 whole entry): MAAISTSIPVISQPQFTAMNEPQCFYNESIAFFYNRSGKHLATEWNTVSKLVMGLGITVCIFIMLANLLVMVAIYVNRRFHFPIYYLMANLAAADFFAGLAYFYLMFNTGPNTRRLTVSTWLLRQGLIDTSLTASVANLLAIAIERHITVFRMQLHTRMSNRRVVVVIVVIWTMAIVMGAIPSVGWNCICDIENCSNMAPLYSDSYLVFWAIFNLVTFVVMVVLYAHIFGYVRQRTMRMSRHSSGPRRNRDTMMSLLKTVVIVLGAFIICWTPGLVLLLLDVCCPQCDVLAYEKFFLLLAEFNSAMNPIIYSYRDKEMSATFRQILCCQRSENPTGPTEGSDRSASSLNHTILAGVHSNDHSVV
human LPA5, sequence (Q9H1C0 whole entry): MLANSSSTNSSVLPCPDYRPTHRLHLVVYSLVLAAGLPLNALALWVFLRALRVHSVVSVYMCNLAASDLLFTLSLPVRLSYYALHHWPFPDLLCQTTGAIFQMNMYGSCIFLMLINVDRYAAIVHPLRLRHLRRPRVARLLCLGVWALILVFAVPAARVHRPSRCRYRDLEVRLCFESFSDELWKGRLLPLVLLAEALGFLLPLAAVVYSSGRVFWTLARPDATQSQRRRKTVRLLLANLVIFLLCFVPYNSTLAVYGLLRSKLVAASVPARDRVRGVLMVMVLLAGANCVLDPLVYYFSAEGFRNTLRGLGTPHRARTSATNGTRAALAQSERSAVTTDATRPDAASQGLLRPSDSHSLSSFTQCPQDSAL
human LPA4, sequence (Q99677 whole entry): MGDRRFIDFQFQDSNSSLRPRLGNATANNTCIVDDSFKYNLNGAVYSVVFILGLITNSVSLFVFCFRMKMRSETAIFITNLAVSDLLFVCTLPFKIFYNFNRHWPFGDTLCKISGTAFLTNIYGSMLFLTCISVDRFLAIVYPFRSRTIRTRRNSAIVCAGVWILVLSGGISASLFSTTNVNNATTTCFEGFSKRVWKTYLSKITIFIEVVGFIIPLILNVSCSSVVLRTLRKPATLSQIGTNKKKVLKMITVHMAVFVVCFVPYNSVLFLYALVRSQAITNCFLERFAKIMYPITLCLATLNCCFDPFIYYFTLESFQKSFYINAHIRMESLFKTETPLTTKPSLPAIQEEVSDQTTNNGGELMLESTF
human LPA2, sequence (Q9HBW0 whole entry): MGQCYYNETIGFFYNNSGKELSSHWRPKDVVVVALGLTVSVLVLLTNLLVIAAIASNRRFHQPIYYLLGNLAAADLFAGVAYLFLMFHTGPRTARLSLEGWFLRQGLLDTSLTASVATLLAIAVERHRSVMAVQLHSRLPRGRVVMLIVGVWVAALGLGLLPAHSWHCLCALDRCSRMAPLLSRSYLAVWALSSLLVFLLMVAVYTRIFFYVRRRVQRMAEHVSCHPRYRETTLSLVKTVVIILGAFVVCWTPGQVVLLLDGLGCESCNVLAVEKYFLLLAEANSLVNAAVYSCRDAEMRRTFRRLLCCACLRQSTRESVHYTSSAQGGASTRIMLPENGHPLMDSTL

Row | SMILES | Blood vessel density in tumor (CD31 staining) [1] | Tumor size relative to controls [1] | LPA1 ligand type (human LPA1) | Ki (human LPA1) | IC50 (human LPA1) | LPA2 ligand type (human LPA2) | Ki (human LPA2) | IC50 (human LPA2) | LPA3 ligand type (human LPA3) | LPA4 ligand type (human LPA4) | LPA4 inhibition (human LPA4) | LPA5 ligand type (human LPA5; [6]) | LPA5 E max (human LPA5) | ATX inhibition [2] | Ki (human LPA3) | IC50 (human LPA3) | IC50 [2] | Effect on MDA-MB-231 cell migration (MDA-MB-231 cells [3]) | Inhibition of MDA-MB-231 invasion (MDA-MB-231 cells [5]) | Tumor volume relative to control group [1] | other results
1 | CC(=O)O[C@H]1C(=O)[C@@]2(C)[C@H]([C@H](OC(=O)c3ccccc3)[C@]3(O)C[C@H](OC(=O)[C@H](O)[C@@H](NC(=O)c4ccccc4)c4ccccc4)C(C)=C1C3(C)C)[C@]1(OC(C)=O)CO[C@@H]1C[C@@H]2O [Taxol, reference compound] | statistically different from the control | reduction of tumor size relative to controls |  |  |  |  |  |  |  |  |  |  |  |  |  |  |  |  |  |  | 
2 | CCCCCCCCCCCCCCCC(=O)OCC(O)CC(Br)P(=O)(O)O (stereo not drawn) [compound 1, palmitoyl α-bromomethylenephosphonate] | significantly lower blood vessel density | reduction of tumor size relative to controls | Antagonist | 805 nM | 4520 nM | Antagonist | 245 nM | 468 nM | Antagonist | Antagonist | 13.9% | Partial agonist | 54% | 102 ± 2.7% inhibition (10 μmol/L) |  |  |  |  |  |  | LPA3 inhibition (human LPA3; at 30 μmol/L (200 nmol/L LPA)): 71.3%; EC50 (human LPA5; read-out: LPA5 agonist EC50, Ca2+ mobilization, NS = non-saturated): 1280 nM; Effect of mixed diastereomers on cell migration (MDA-MB-231 cells [3]; data not shown): intermediate inhibition of cell migration; Blood vessel density in tumor (CD31 staining), sequential treatment ([1]; Taxol (10 mg/kg, two doses) then BrP-LPA 1 (10 mg/kg, two doses), i.p.): statistically different from the control; Tumor size relative to controls, sequential treatment ([1]; two injections of Taxol (10 mg/kg) week 1, then two injections of BrP-LPA 1 (10 mg/kg) week 2, i.p.): reduction of tumor size relative to controls; ATX activity inhibited [4]: over 98%
3 | CCCCCCCCCCCCCCCC(=O)OC[C@@H](O)C[C@@H](Br)P(=O)(O)O [1a] |  |  | Antagonist | 273 nM | 648 nM | Antagonist | 250 nM | 288 nM | Antagonist | Antagonist | 35.1% | Partial agonist | 64% | 98.1 ± 2.3% inhibition (10 μmol/L) | 1830 nM | 4440 nM | 165 nM | inhibited the MDA-MB-231 cell migration | ~ 52% | significantly decreased the tumor volume | 
4 | CCCCCCCCCCCCCCCC(=O)OC[C@@H](O)C[C@H](Br)P(=O)(O)O [1b] |  |  | Antagonist | 752 nM | 2080 nM | Antagonist | 241 nM | 275 nM | Antagonist | Antagonist | 33.1% | Antagonist |  | 99.4 ± 2.7 % Inhibition (10 μmol/L) | 623 nM | 2090 nM | 22 nM | inhibited the MDA-MB-231 cell migration | ~ 52% | significantly decreased the tumor volume | Ki (human LPA5; read-out: LPA5 Ki, Ca2+ mobilization, RH7777 cells): 376 nM; IC50 (human LPA5; read-out: LPA5 antagonist IC50, Ca2+ mobilization, RH7777 cells): 977 nM; Decrease of MDA-MB-231 cell migration vs untreated control (MDA-MB-231 cells [3]; 40 μmol/L, P < 0.05): 57%

From publication PMC3446773 (Cancer research, 2009)
